Screening data (PubChem BioAssay)
CHOP inhibitor = inhibitors of CHOP promoter induction, primary screen, cell-based, unfolded protein response, luciferase reporter | CHO-K1 CHOP-promoter luciferase, tunicamycin-induced, 15-18 h | inhibition, % at 10 µM | 220,000 tested, 3.8% active;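 active = compounds that reduced the stress-induced luciferase reporter signal by more than about 70% of percent inhibition, limit read from the data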;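 note: 0% = tunicamycin plus vehicle and 100% = wells without tunicamycin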
MPTP block = mitochondrial permeability transition pore inhibitors, primary screen, biochemical, isolated mouse mitochondria, absorbance; Ca2+ swelling absorbance, 30 min; inhibition, % at 10 µM; 360,000 tested, 1.4% active; AID 602449, 2012;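 active = inhibition of 50% or more, scaled per plate between neutral and stimulator controls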;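 note: 0% = DMSO wells given calcium and 100% = 1 mM EGTA wells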
aDG glyco act = activators of alpha-DG glycosylation, primary screen, uHTS, Pro5-aDG cells, AlphaScreen. alpha-DG glycosylation AlphaScreen (IIH6); 0% Pro5, 100% B10-LARGE cell signal. activation, % at 10 µM. 360,000 tested, 0.22% active. AID 624168, 2012;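 active = activation of at least 8% versus controls, or a plate z-score of at least 8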;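 note: Pro5 are CHO cells carrying HIG-tagged alpha-DG that lacks glycosylation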
GRIN3A LBD mod = binders of NR3A ligand-binding domain, primary screen, biophysical, differential scanning fluorimetry, uHTS | Glutamate receptor ionotropic, NMDA 3A (GRIN3A) ligand-binding domain | 340,000 tested, 2.5% active | NR3A LBD differential scanning fluorimetry, Tm shift; 0% = protein alone, 100% = glycine-bound protein | Tm shift relative to glycine control, % at 25 µM;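 active = melting temperature shift of at least 10% of the positive control shift, at one fixed dose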
CHOP UPR activ = activators of apoptotic CHOP UPR arm, primary screen, cell-based, CHO-CHOP luciferase reporter, luminescence, uHTS. UPR activation; percent of tunicamycin response over DMSO baseline. activation, % at 10 µM. 330,000 tested, 0.34% active;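 active = at 10 µM dose, activation of 40% or more, normalized to positive control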;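 note: 100% = tunicamycin at 10 µg/mL and 0% = DMSO alone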
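Test system: CHO-CHOP cells, stable luciferase reporter of PERK-eIF2a-CHOP signalling | Quantity: 500 CHO-CHOP cells per well | Buffer or medium: F12 plus 10% serum | Compound dosing: 10 µM single point, 0.5% DMSO | Schedule: 6 h compound treatment, 37 °C | Signal: Luciferase luminescence | Control set: Tunicamycin high control, DMSO low control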
UPR XBP1 act = activators of adaptive XBP1 UPR arm, primary screen, cell-based, CHO-XBP1 luciferase reporter, luminescence, uHTS; IRE1-XBP1 UPR activation; percent of tunicamycin response, DMSO as zero; activation, % at 20 µM; 330,000 tested, 0.33% active;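 active = versus positive control, 20 µM dose yields 30% or more activation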;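 note: 100% = tunicamycin at 10 µg/mL and 0% = DMSO only wells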
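Assay system: CHO-XBP1 luciferase reporter cells; Schedule: 6 h treatment, 37 °C; Detection: glow luminescence from Steady-Glo reagent; Benchmarks: high control tunicamycin 10 µg/mL final, low control DMSO vehicle only.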
The depositor's hits bear a star; nt = no result given. Sampled rows, rich in hits. Any-hit rate of the full collection: about 5.6%.

SMILES	CHOP inhibitor	MPTP block	aDG glyco act	GRIN3A LBD mod	CHOP UPR activ	UPR XBP1 act
Cc1ccc(C(=O)OCC(=O)Nc2sc3c(c2C#N)CCC3)cc1	21	0	0	5	1	-2
CC(C)(C)NC(=O)C(c1ccco1)N(C(=O)Cn1nnc(-c2ccc(F)cc2)n1)c1ccccc1F (stereo not given)	84*	-1	-1	-14	1	-2
Fc1ccc(-c2n[nH]c(=S)n2Cc2ccccc2)cc1	nt	0	0	0	1	-4
COc1cc(/C=C/C(=O)c2cccc([N+](=O)[O-])c2)cc(OC)c1OC	-1	0	0	0	19	-3
COc1cc(NS(=O)(=O)c2cc(C(=O)NCCc3ccccn3)ccc2OC)cc(OC)c1	nt	-1	0	11*	1	-1
Oc1ccc(C[C@H]2CN([C@@H](Cc3ccc(O)cc3)CN3CCC[C@@H]3CN3C(=S)NC[C@@H]3Cc3ccccc3)C(=S)N2CCc2ccccc2)cc1	nt	0	0	nt	nt	nt
O=C(Nc1cccc(C(F)(F)F)c1)Nc1ccon1	nt	21	0	-6	3	-2
O=C(CSc1nnc(CCCO)n1-c1ccccc1)Nc1nccs1	85*	-1	0	0	1	0
CC(=O)NCCNC(=O)C1(C)Cc2c(-c3ccc(NC(C)=O)cc3)ccnc2O1 (stereo not given)	nt	0	0	nt	nt	nt
Cc1sc2nc(SCC(=O)NCc3ccco3)n(CCc3ccccc3)c(=O)c2c1C	95*	1	0	-6	16	17
COc1ccccc1NC(=O)Nc1nnc(CC(=O)Nc2ccccc2)s1	38	nt	nt	nt	1	-3
COc1ccc(C(=O)Nc2ccc(C(=O)Nc3cccc(C)c3)cc2)cc1	nt	1	1	14*	2	0
O=C(N/N=C/c1cccc([N+](=O)[O-])c1)c1cc(-c2ccccc2)nc2ccccc12	53	23	0	4	3	0
Cc1ccc(-c2nc3c(c(=O)[nH]c(=O)n3Cc3ccccc3)n2C)s1	3	nt	nt	nt	2	-1
CC(=C/c1ccc(C(C)C)cc1)/C=N/NC(=O)CSc1ccccn1	92*	12	0	-13	3	2
CN(C(=O)c1cccc(NC(=O)Cc2ccc(NC(=O)C3CCN(S(=O)(=O)c4cccc([N+](=O)[O-])c4)CC3)cc2)c1)C1CCCC1	nt	3	1	9	nt	nt
O=[N+]([O-])c1ccccc1-c1cc(-c2cc(Cl)ccc2O)n[nH]1	77*	20	0	18*	nt	nt
CCCCC1=CC2=CC(=O)C(C)(OC(=O)CC)C(=O)C2=CN1CCN1CCOCC1 (stereo not given)	2	nt	nt	1	-2	1
COc1ccc(Cl)c2c1[nH]c1nc(SCc3ccccn3)nnc12	-49	1	1	-12	3	6
COc1ccc(O)c(C(=O)CC(=O)c2ccccc2C)c1	104*	-2	1	-16	4	4
Cc1ccc(C(=O)CCC(=O)Nc2ccc(Cl)c(S(=O)(=O)Nc3cccc(Cl)c3)c2)cc1	55	11	2	24*	-1	-2
Cc1ccc(S(=O)(=O)Nc2ccc3cn[nH]c3c2)c(C)c1	nt	0	0	2	-2	-1
O=C(CSc1nnc(Cc2cccs2)n1Cc1ccco1)Nc1cc(Cl)cc(Cl)c1	82*	15	0	-4	-1	-1
CC(C)c1nc(N2CCOCC2)c(C#N)c2c1CCC2	72*	2	0	2	0	-2
O=C(/C=N/O)Nc1ccc2sc3ccccc3c2c1	37	6	0	34*	2	-1
SMILES	CHOP inhibitor	MPTP block	aDG glyco act	GRIN3A LBD mod	CHOP UPR activ	UPR XBP1 act
CC(=O)N1c2ccccc2C(C)CC12CCCCC2 (stereo not given)	85*	25	0	-1	-1	-2
COc1cccc(-c2nc(CS(=O)(=O)CC(=O)Nc3c(C)cccc3C)c(C)o2)c1	56	-1	0	-2	0	0
CC(=O)Nc1ccc(NC(=O)Nc2ccccc2)cc1	nt	0	0	19*	5	1
COC(=O)C(NC(=O)c1ccccc1C)(Nc1ncc(S(=O)(=O)c2ccc([N+](=O)[O-])cc2)s1)C(F)(F)F (stereo not given)	-5	23	0	-8	8	-1
O=C(Nc1c(C(=O)O)[nH]c2ccc(F)cc12)c1cccc(C(F)(F)F)c1	16	1	0	12*	-2	-2
Cc1ccc(NC(=O)COC(=O)c2ccco2)cc1S(=O)(=O)N1CCOCC1	nt	-1	0	-2	-3	-1
CCOC(=O)C1(C)CCN1C(=O)/C=C/c1ccccc1 (stereo not given)	nt	0	0	nt	nt	nt
COc1ccc(O)c(CNn2c(-c3ccc(Br)cc3)nc3ccccc3c2=O)c1	10	5	0	-9	4	-1
O=C(CSc1nnc(NC(=O)c2c(F)cccc2F)s1)Nc1ccc(F)cc1	0	0	0	1	1	3
O=C(Nc1sc2c(c1C(=O)c1ccccc1)CCCC2)c1cccnc1	61	1	0	-10	0	4
Cc1nc(C)c(C(=O)OCC(=O)Nc2ccc(C)c(C)c2)s1	nt	1	0	nt	nt	nt
O=[N+]([O-])c1ccc2nc(C(O)C(O)c3nc4ccc([N+](=O)[O-])cc4[nH]3)[nH]c2c1 (stereo not given)	nt	0	0	-12	-2	-5
O=C(COc1ccc(Br)cc1)Nc1ccc(C(=O)Nc2ccccc2C(=O)O)cc1	nt	2	0	11*	-1	-1
CCOC(=O)c1ccc(NC(=O)c2ccc(NC(=O)c3ccccc3)cc2)cc1	-9	2	0	30*	0	0
CCCCn1ccnc1C(=O)c1cccc(S(=O)(=O)N2CC(C)CC(C)C2)c1 (stereo not given)	34	0	0	16*	0	-2
CCc1c(C)nc2cc(-c3cccc(Br)c3)[nH]n2c1=O	nt	4	0	0	5	0
O=Cc1ccc(-c2cccs2)s1	nt	-1	0	-1	nt	nt
COC(=O)c1ccccc1NC(=O)c1sc(=S)n(C)c1N	82*	-1	0	-2	1	0
COc1cccc(/C=N/Nc2cc(-n3nc(C)cc3-c3ccccc3)ncn2)c1O	92*	8	1	-10	-1	2
COc1ccc(N(CC(=O)NC2CCCC2)C(=O)c2ccc(C)s2)cc1OC	nt	-2	0	-2	3	-5
Cc1ccc(C)c(N2CCN(CC3CC=CCC3)CC2)c1 (stereo not given)	72*	2	0	-1	0	0
